# Reference: ChEMBL document CHEMBL4368880, “Synthesis and biological evaluation of 3-(1,3,4-oxadiazol-2-yl)-1,8-naphthyridin-4(1H)-ones as cisplatin sensitizers” (Medchemcomm, 2018)
# Active and inactive are the calls of the source. The rule behind the calls is not given here.
# Legend:
# HCT-116 [1] = assay: Induction of apoptosis in human HCT116 cells assessed as necrotic cells at 2.5 uM after 24 hrs by Annexin V-FITC/propidium iodide staining based flow cytometry (reference value: […]); assay type: functional
# [2] = target: Serine/threonine-protein kinase ATR (Homo sapiens) (UniProt Q13535); assay: Inhibition of ATR in human HCT116 cells assessed as reduction in cisplatin-induced CHK1 expression preincubated for 24 hrs followed by cisplatin addition and measured after 48 hrs by Western blot analysis; assay type: cell-based
# Chain of Serine/threonine-protein kinase ATR (Homo sapiens) (Q13535 whole entry, looked up): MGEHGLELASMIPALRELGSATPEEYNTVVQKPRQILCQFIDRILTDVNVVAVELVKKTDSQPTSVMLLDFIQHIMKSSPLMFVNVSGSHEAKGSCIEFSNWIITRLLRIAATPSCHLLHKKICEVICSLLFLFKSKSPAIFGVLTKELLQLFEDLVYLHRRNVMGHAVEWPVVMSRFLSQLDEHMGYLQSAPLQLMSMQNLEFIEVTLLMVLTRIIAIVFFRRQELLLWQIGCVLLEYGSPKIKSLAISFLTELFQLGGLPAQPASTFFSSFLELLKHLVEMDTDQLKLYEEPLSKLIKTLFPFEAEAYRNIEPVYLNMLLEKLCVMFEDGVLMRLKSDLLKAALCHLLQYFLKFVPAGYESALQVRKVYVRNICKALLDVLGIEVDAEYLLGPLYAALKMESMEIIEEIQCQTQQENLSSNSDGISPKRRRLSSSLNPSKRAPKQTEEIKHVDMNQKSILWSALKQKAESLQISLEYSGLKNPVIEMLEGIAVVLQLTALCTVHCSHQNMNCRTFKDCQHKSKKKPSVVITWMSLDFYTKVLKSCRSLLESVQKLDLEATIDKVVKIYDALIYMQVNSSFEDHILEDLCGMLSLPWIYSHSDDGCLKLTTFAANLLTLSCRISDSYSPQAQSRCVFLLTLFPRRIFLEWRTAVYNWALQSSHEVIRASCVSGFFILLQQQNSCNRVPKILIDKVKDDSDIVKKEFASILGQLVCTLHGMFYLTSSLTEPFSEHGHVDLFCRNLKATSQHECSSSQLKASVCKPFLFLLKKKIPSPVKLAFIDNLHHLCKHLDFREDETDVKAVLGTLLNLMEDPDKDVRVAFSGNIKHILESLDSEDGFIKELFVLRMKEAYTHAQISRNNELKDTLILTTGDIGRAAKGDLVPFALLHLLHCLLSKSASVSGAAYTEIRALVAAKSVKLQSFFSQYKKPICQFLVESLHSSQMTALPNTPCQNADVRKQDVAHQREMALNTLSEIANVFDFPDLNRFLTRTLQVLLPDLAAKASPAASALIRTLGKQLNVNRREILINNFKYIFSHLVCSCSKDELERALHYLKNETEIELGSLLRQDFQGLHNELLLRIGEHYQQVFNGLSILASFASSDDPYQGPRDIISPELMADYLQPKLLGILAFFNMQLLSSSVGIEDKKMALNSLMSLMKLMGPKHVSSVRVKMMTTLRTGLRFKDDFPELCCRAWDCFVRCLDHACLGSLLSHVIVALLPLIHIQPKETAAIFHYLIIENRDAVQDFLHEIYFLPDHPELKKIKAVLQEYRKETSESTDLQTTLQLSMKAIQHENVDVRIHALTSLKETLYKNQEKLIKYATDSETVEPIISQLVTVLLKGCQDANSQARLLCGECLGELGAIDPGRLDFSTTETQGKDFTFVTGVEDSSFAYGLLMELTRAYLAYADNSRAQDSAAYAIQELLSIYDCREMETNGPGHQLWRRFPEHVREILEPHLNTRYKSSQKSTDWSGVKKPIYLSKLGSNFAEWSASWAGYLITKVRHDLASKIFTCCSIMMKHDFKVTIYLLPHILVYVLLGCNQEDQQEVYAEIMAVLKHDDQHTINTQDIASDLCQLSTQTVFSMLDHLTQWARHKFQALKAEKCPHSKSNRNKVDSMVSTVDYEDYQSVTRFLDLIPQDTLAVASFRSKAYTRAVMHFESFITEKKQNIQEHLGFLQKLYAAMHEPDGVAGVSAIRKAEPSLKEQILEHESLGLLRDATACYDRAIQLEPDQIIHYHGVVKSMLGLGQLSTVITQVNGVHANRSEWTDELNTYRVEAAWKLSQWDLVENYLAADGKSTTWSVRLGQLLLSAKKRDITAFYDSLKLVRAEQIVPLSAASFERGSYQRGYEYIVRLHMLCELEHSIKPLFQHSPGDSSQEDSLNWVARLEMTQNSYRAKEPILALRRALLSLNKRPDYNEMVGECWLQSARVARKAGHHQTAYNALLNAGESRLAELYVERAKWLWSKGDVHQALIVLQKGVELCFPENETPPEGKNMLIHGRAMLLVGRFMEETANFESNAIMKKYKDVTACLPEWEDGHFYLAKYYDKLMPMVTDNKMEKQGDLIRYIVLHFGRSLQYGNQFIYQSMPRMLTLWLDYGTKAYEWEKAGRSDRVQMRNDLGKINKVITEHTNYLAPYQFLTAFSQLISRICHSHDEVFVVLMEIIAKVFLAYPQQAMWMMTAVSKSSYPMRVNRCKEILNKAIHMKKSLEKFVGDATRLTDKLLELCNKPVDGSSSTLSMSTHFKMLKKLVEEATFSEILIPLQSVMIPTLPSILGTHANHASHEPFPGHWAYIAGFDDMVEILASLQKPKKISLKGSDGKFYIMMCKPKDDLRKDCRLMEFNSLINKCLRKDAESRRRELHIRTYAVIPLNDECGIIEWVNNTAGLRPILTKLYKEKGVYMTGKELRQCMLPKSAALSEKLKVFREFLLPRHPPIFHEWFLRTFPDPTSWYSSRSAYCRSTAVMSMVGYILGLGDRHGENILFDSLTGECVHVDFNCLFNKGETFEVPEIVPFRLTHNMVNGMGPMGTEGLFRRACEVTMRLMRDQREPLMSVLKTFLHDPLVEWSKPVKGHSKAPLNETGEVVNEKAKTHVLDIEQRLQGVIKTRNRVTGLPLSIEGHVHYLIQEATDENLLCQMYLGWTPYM
# Summary of the method: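 HCT116 exposed to compound for 24 h before 48 h with cisplatin at 2.5 μM. Lysis in RIPA buffer with protease and phosphatase inhibitors, protein measured by BCA, equal loads run on 12% SDS-PAGE and moved to PVDF. Blocked in 5% milk, anti-CHK1 mouse mAb overnight at 4 °C, HRP secondary and ECL detection, GAPDH as loading control.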
# HCT-116 [3] = assay: Potentiation of cisplatin-induced antiproliferative activity against human HCT116 cells assessed as cell growth inhibition at 2.5 uM preincubated for 24 hrs followed by 2.5 uM cisplatin addition and measured after 48 hrs by MTT assay (reference value: 26.98 +/-2.84%); assay type: functional; details: read-out: GI
# HepG2 [4] = assay: Growth inhibition of human HepG2 cells at 10 uM after 24 hrs by MTT assay relative to control; assay type: functional; details: HepG2, 24 h, read-out: GI
# Summary of the method: (§1)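 Monolayers seeded 24 h before treatment, then exposed to compound, with DMEM or RPMI 1640 plus 10% FBS as growth medium. MTT (5 mg mL–1 stock) incubated 2–4 h at 37 °C, formazan dissolved in DMSO, and absorbance read at 570 nm. Growth inhibition reported as % of control.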
# L02 [5] = assay: Cytotoxicity against human LO2 cells assessed as reduction in cell growth at 2.5 uM preincubated for 24 hrs followed by cisplatin addition and measured after 48 hrs by MTT assay; assay type: cell-based; details: l02, 48 h
# HCT-116 [6] = assay: Growth inhibition of human HCT116 cells at 10 uM after 24 hrs by MTT assay relative to control; assay type: functional; details: HCT-116, 24 h, read-out: GI; summary of the method: as §1
# MCF7 [7] = assay: Growth inhibition of human MCF7 cells at 5 uM after 24 hrs by MTT assay relative to control; assay type: functional; details: MCF7, 24 h, read-out: GI; summary of the method: as §1
# HepG2 [8] = assay: Growth inhibition of human HepG2 cells at 5 uM after 24 hrs by MTT assay relative to control; assay type: functional; details: HepG2, 24 h, read-out: GI; summary of the method: as §1
# HCT-116 [9] = assay: Induction of morphological changes in human HCT116 cells assessed as reduction in number of adherent cells at 2.5 uM measured after 24 hrs by Hoechst 33258 staining based fluorescence microscopic analysis; assay type: functional, cell-based
# HCT-116 [10] = assay: Induction of morphological changes in human HCT116 cells assessed as chromatin condensation at 2.5 uM measured after 24 hrs by Hoechst 33258 staining based fluorescence microscopic analysis; assay type: functional, cell-based
# HCT-116 [11] = assay: Induction of morphological changes in human HCT116 cells assessed as cell shrinkage at 2.5 uM measured after 24 hrs by Hoechst 33258 staining based fluorescence microscopic analysis; assay type: functional
# A549 [12] = assay: Growth inhibition of human A549 cells at 5 uM after 24 hrs by MTT assay relative to control; assay type: functional; details: A549, 24 h, read-out: GI; summary of the method: as §1
# HeLa [13] = assay: Growth inhibition of human HeLa cells at 5 uM after 24 hrs by MTT assay relative to control; assay type: functional; details: read-out: GI; summary of the method: as §1
# HCT-116 [14] = assay: Potentiation of cisplatin-induced morphological changes in human HCT116 cells assessed as cell shrinkage at 2.5 uM preincubated for 24 hrs followed by cisplatin addition and measured after 48 hrs by Hoechst 33258 staining based fluorescence microscopic analysis; assay type: functional
# Summary of the method: (§2)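 HCT116 given compound for 24 h, then cisplatin (2.5 μM) for 48 h. Fixed in 4% paraformaldehyde, stained with Hoechst 33258 at 5 μg mL–1, and nuclei examined and counted under a fluorescence microscope. Blue fluorescence quantified, with t-test over three independent experiments.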
# KB [15] = assay: Growth inhibition of human KB cells at 10 uM after 24 hrs by MTT assay relative to control; assay type: functional; details: read-out: GI; summary of the method: as §1
# MCF7 [16] = assay: Growth inhibition of human MCF7 cells at 10 uM after 24 hrs by MTT assay relative to control; assay type: functional; details: MCF7, 24 h, read-out: GI; summary of the method: as §1
# HCT-116 [17] = assay: Induction of apoptosis in human HCT116 cells assessed as early apoptotic cells at 2.5 uM after 24 hrs by Annexin V-FITC/propidium iodide staining based flow cytometry (reference value: 5.75%); assay type: functional
# HCT-116 [18] = assay: Induction of apoptosis in human HCT116 cells assessed as viable cells at 2.5 uM after 24 hrs by Annexin V-FITC/propidium iodide staining based flow cytometry (reference value: 76.5%); assay type: functional; details: HCT-116, 24 h, read-out: Activity
# HCT-116 [19] = assay: Potentiation of cisplatin-induced morphological changes in human HCT116 cells assessed as chromatin condensation at 2.5 uM preincubated for 24 hrs followed by cisplatin addition and measured after 48 hrs by Hoechst 33258 staining based fluorescence microscopic analysis; assay type: functional, cell-based; summary of the method: as §2
# HCT-116 [20] = assay: Potentiation of cisplatin-induced apoptosis in human HCT116 cells assessed as necrotic cells at 2.5 uM preincubated for 24 hrs followed by cisplatin addition and measured after 48 hrs by Annexin V-FITC/propidium iodide staining based flow cytometry (reference value: 11.3%); assay type: functional
# Summary of the method: (§3)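 HCT116 pretreated with compound for 24 h, then cisplatin at 2.5 μM added for 48 h. Cells harvested, washed in cold PBS, pelleted, stained with annexin V-FITC and propidium iodide, and counted by flow cytometry. Three independent experiments.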
# HCT-116 [21] = assay: Growth inhibition of human HCT116 cells at 2.5 uM after 24 hrs by MTT assay relative to control; assay type: functional; details: HCT-116, 24 h, read-out: GI; summary of the method: as §1
# KB [22] = assay: Growth inhibition of human KB cells at 5 uM after 24 hrs by MTT assay relative to control; assay type: functional; details: read-out: GI; summary of the method: as §1
# HCT-116 [23] = assay: Potentiation of cisplatin-induced apoptosis in human HCT116 cells assessed as late apoptotic cells at 2.5 uM preincubated for 24 hrs followed by cisplatin addition and measured after 48 hrs by Annexin V-FITC/propidium iodide staining based flow cytometry (reference value: 11.5%); assay type: functional; summary of the method: as §3
# HCT-116 [24] = assay: Potentiation of cisplatin-induced apoptosis in human HCT116 cells assessed as viable cells at 2.5 uM preincubated for 24 hrs followed by cisplatin addition and measured after 48 hrs by Annexin V-FITC/propidium iodide staining based flow cytometry (reference value: 73.2%); assay type: functional; details: read-out: Activity; summary of the method: as §3
# HCT-116 [25] = assay: Growth inhibition of human HCT116 cells at 5 uM after 24 hrs by MTT assay relative to control; assay type: functional; details: HCT-116, 24 h, read-out: GI; summary of the method: as §1
# HCT-116 [26] = assay: Potentiation of cisplatin-induced apoptosis in human HCT116 cells assessed as early apoptotic cells at 2.5 uM preincubated for 24 hrs followed by cisplatin addition and measured after 48 hrs by Annexin V-FITC/propidium iodide staining based flow cytometry (reference value: 4.07%); assay type: functional; summary of the method: as §3
# HeLa [27] = assay: Growth inhibition of human HeLa cells at 10 uM after 24 hrs by MTT assay relative to control; assay type: functional; details: read-out: GI; summary of the method: as §1
# A549 [28] = assay: Growth inhibition of human A549 cells at 10 uM after 24 hrs by MTT assay relative to control; assay type: functional; details: A549, 24 h, read-out: GI; summary of the method: as §1
# HCT-116 [29] = assay: Potentiation of cisplatin-induced morphological changes in human HCT116 cells assessed as reduction in number of adherent cells at 2.5 uM preincubated for 24 hrs followed by cisplatin addition and measured after 48 hrs by Hoechst 33258 staining based fluorescence microscopic analysis; assay type: functional, cell-based; summary of the method: as §2
# L02 [30] = assay: Cytotoxicity against human LO2 cells assessed as reduction in cell growth at 5 to 10 uM after 24 hrs by MTT assay; assay type: cell-based; details: l02, 24 h
# HCT-116 [31] = assay: Induction of apoptosis in human HCT116 cells assessed as late apoptotic cells at 2.5 uM after 24 hrs by Annexin V-FITC/propidium iodide staining based flow cytometry (reference value: 7.36%); assay type: functional
Compound,Activity (HCT-116 [1]) [%],inhibition [2],inhibition of growth at 2.5 µM (HCT-116 [3]) [%],inhibition of growth at 10 µM (HepG2 [4]) [%],Activity (L02 [5]),inhibition of growth at 10 µM (HCT-116 [6]) [%],inhibition of growth at 5 µM (MCF7 [7]) [%],inhibition of growth at 5 µM (HepG2 [8]) [%],Activity (HCT-116 [9]),Activity (HCT-116 [10]),Activity (HCT-116 [11]),inhibition of growth at 5 µM (A549 [12]) [%],inhibition of growth at 5 µM (HeLa [13]) [%],Activity (HCT-116 [14]),inhibition of growth at 10 µM (KB [15]) [%],inhibition of growth at 10 µM (MCF7 [16]) [%],Activity (HCT-116 [17]) [%],viability at 2.5 µM (HCT-116 [18]) [%],Activity (HCT-116 [19]),Activity (HCT-116 [20]) [%],also measured
Cc1ccc(-c2nnc(-c3c[nH]c4ncc(-c5ccc(S(C)(=O)=O)cc5)cc4c3=O)o2)cc1,10.8,Dose-dependent effect,54.8,8.94,Non-Toxic,24.4,6.26,6.9,Active,Active,Active,6.69,10.4,Active,3.19,10.6,10.6,72.4,Active,31.2,inhibition of growth at 2.5 µM (HCT-116 [21]): 7.47%; inhibition of growth at 5 µM (KB [22]): 0.43%; Activity (HCT-116 [23]): 17.7%; viability at 2.5 µM (HCT-116 [24]): 31.2%; inhibition of growth at 5 µM (HCT-116 [25]): 20.4%; Activity (HCT-116 [26]): 20%; inhibition of growth at 10 µM (HeLa [27]): 18.5%; inhibition of growth at 10 µM (A549 [28]): 11.2%; Activity (HCT-116 [29]): Active; Activity (L02 [30]): Non-Toxic; Activity (HCT-116 [31]): 6.26%
Cc1cccc(-c2nnc(-c3c[nH]c4ncc(-c5ccc(S(C)(=O)=O)cc5)cc4c3=O)o2)c1,18.1,Dose-dependent effect,50.8,13.3,Non-Toxic,25.2,1.86,13.2,Active,Active,Active,7.92,1.49,Active,7.5,7.76,4.61,70.4,Active,23.4,inhibition of growth at 2.5 µM (HCT-116 [21]): 8.13%; inhibition of growth at 5 µM (KB [22]): 3.7%; Activity (HCT-116 [23]): 17.2%; viability at 2.5 µM (HCT-116 [24]): 52.4%; inhibition of growth at 5 µM (HCT-116 [25]): 20.4%; Activity (HCT-116 [26]): 6.98%; inhibition of growth at 10 µM (HeLa [27]): 2.57%; inhibition of growth at 10 µM (A549 [28]): 8.95%; Activity (HCT-116 [29]): Active; Activity (L02 [30]): Non-Toxic; Activity (HCT-116 [31]): 6.89%
